Measurements gathered from unrelated publications.
Protocols differ between the studies behind these lines. pIC50: −log10 of the molar value.
Target: Prostaglandin G/H synthase 1 (PTGS1, Ovis aries, UniProt P05979)
Observed: enzyme activity
Mode: inhibitor
Sequence (P05979 25-600, as in one of the studies): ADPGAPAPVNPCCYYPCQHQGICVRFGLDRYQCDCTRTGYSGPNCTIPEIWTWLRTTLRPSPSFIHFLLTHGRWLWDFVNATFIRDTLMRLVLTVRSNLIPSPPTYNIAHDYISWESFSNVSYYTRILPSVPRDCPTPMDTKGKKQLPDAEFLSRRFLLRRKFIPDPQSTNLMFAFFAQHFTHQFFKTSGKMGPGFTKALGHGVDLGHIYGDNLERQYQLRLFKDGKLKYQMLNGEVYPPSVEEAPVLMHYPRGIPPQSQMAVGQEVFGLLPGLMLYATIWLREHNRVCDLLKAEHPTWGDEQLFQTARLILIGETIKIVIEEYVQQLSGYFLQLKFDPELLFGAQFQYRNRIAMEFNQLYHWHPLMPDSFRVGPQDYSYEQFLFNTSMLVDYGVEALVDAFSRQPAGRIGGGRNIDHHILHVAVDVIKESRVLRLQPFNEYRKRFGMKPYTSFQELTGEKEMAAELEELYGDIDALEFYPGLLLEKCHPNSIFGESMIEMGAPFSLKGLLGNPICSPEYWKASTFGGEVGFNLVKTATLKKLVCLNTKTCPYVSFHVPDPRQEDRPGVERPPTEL

| Structure (SMILES) | technique | pIC50 |
| --- | --- | --- |
| CC(C)Cc1ccc(-c2nn(-c3ccc(S(C)(=O)=O)cc3)cc2/C=N\N=C2/NC(=O)CS2)cc1 | – | 4.71 |
| Cc1ccc(Nc2c(-c3ccc(S(C)(=O)=O)cc3)nc3cccc(C)n23)cc1 | fluorescence | 4.71 |
| CSc1ccc(/C=C2\C=C(CC(=O)NS(=O)(=O)c3ccc4ccccc4c3)c3cc(F)ccc32)cc1 | – | 5.70 |
| CS(=O)(=O)c1ccc(-c2ncccc2-c2nc3ccccc3s2)cc1 | absorbance | < 4.00 |
| COc1ccc(-c2nn(-c3ccc(S(C)(=O)=O)cc3)cc2/C=N/N=c2\[nH]c(-c3ccc(Br)cc3)cs2)cc1 | – | 4.20 |
| COc1ccccc1-c1ccc(F)c(OC(F)(F)F)c1 | absorbance | 4.97 |
| CC(C)Cc1ccc(-c2nn(-c3ccc(S(C)(=O)=O)cc3)cc2/C=N/N=c2\[nH]c(-c3ccc(Br)cc3)cs2)cc1 | – | 4.56 |
| Fc1ccc(-c2ccccc2F)cc1OC(F)(F)F | absorbance | 4.96 |
| Cc1cccn2c(Nc3ccccc3)c(-c3ccc(S(C)(=O)=O)cc3)nc12 | fluorescence | 4.45 |
| O=[N+]([O-])c1ccc(-c2ccccc2F)cc1 | absorbance | 5.00 |
| Cc1cccc2nc(-c3ccc(S(C)(=O)=O)cc3)c(Nc3ccc(Cl)cc3)n12 | fluorescence | 4.57 |
| Cc1ccc(-c2nc3ccccc3s2)c(-c2ccc(S(N)(=O)=O)cc2)c1 | absorbance | < 4.00 |
| Cc1cccn2c(Nc3ccc(F)cc3)c(-c3ccc(S(C)(=O)=O)cc3)nc12 | fluorescence | 4.50 |
| Cc1ccc(-c2nn(-c3ccc(S(C)(=O)=O)cc3)cc2/C=N\N=c2/[nH]c(-c3ccc([N+](=O)[O-])cc3)cs2)cc1 | – | 4.30 |
| COc1ccccc1-c1cccc([N+](=O)[O-])c1F | absorbance | 5.03 |
| COc1ccc(Nc2c(-c3ccc(S(C)(=O)=O)cc3)nc3ccccn23)cc1 | fluorescence | 4.78 |
| CSc1ccc(/C=C2\C=C(CC(=O)NS(=O)(=O)c3ccc(C(F)(F)F)cc3)c3cc(F)ccc32)cc1 | – | 5.41 |
| C[C@@H]1O[C@@H](OC[C@H]2O[C@@H](Oc3c(-c4ccc(O)cc4)oc4cc(O)cc(O)c4c3=O)[C@H](O[C@@H]3O[C@H](CO)[C@@H](O)[C@H](O)[C@H]3O)[C@@H](O)[C@@H]2O)[C@H](O)[C@H](O)[C@H]1O | absorbance | 4.89 |
| COc1ccccc1-c1ccc(F)c(C(F)(F)F)c1 | absorbance | 5.00 |
| Cc1ccn2c(Nc3ccc(F)cc3)c(-c3ccc(S(C)(=O)=O)cc3)nc2c1 | fluorescence | 4.47 |
| NS(=O)(=O)c1ccc(-c2ncccc2-c2nc3ccccc3s2)cc1 | absorbance | < 4.00 |
| CC(C)Cc1ccc(-c2nn(-c3ccc(S(C)(=O)=O)cc3)cc2/C=N/N=c2\[nH]c(-c3ccc([N+](=O)[O-])cc3)cs2)cc1 | – | 4.46 |
| O=C(O)CC1=C/C(=C\c2cccc(-c3ccc(F)cc3)n2)c2ccc(F)cc21 | – | 5.03 |
| Cc1ccc(Nc2c(-c3ccc(S(C)(=O)=O)cc3)nc3c(C)cccn23)cc1 | fluorescence | 4.45 |
